# Experimental data from different studies.
# Compare with care: the assays were run in different laboratories.
# Target: cAMP-dependent protein kinase catalytic subunit beta (PRKACB, Homo sapiens, UniProt P22694)
# Technique: competition with immobilised ligand
SMILES,test,conditions,remaining binding [%]
COc1ccc2c(O[C@@H]3C[C@H]4C(=O)N[C@]5(C(=O)O)CC5/C=C\CCCCC[C@H](NC(=O)OC5CCCC5)C(=O)N4C3)cc(-c3csc(NC(=O)C(C)C)n3)nc2c1C (some centres unmarked),cell-free assay,1 µM,100
COc1cnc(Nc2cccc(S(N)(=O)=O)c2)nc1N1CCN(c2ccccc2)CC1,binding,1 µM,85
C[C@@H](c1ccc(-n2cnc3c(N)ncnc32)cc1)N1CCc2nn(C)c(Cc3ccccc3)c2C1=O,binding,0.1 µM,100
O=C(NCCCN1CCOCC1)c1ccc(Nc2nccc(-c3cc4ccccc4s3)n2)cc1,binding,1 µM,100
CN(C)CC#Cc1ccc(OCCCc2sc(N3CCc4cccc(C(=O)Nc5nc6ccccc6s5)c4C3)nc2C(=O)O)c(F)c1,cell-free assay,1 µM,100
Cc1cnn2ncc(-c3ccnc(N(C)C)n3)c2c1,binding,1 µM,96
CNC(=O)Nc1ccc2c(c1)[C@@]1(CC2)OC(=O)N(CC(=O)N(Cc2ccc(F)cc2)[C@@H](C)C(F)(F)F)C1=O,cell-free assay,1 µM,100
c1cncc(-c2cccc(Nc3nccc(NC4CCCCC4)n3)c2)c1,binding,10 µM,56
COc1ccnn2ncc(-c3ccnc(N(C)C)n3)c12,binding,1 µM,95
O=C(Nc1c[nH]nc1C(=O)NC1CCNCC1)c1cc(F)cc(F)c1,binding,1 µM,100
CCN1CCN(Cc2ccc(C(=O)Nc3ccc(C)c(Oc4ccc5c(c4)CC(=O)N5)c3)cc2C(F)(F)F)CC1,binding,1 µM,80
CN(CCCC(F)(F)F)c1nccc(-c2cnn3ncccc23)n1,binding,1 µM,100
O=C(O)c1cc(-c2ccc(C3CCNCC3)cc2)c2ccc(-c3ccc(C(F)(F)F)cc3)cc2c1,cell-free assay,1 µM,100
FC(F)(F)Oc1cccc(-c2cnc3ccc(-c4ccncc4)nn23)c1,cell-free assay,5 µM,98
C[C@@H]1CCN(c2nccc(-c3cnn4ncccc34)n2)C1,binding,1 µM,72
O=C(c1ccc(Nc2ncc(Cl)c(-c3cc4ccccc4s3)n2)cc1)N1CCC(N2CCCC2)CC1,binding,1 µM,98
O=C(NCCCC1CCCCC1)c1ccc(CNC(=O)c2cnn(-c3ccccc3)c2C(F)(F)F)cc1,cell-free assay,0.1 µM,100
N[C@H]1CCN(c2nccc(-c3cnn4ncccc34)n2)C1,binding,1 µM,83
Cc1cnc(Nc2ccc(C(=O)N3CCC(N4CCCC4)CC3)cc2)nc1-c1cc2ccccc2s1,binding,1 µM,85
COc1cc(-c2cn(C3CCc4c(F)cccc4N(CC(F)(F)F)C3=O)nn2)ccc1-n1cnc(C)c1 (centres unmarked),cell-free assay,1 µM,95
